Most compounds without a hit are left out; they make up all but 3.8% or so of the library.
KCNK3 inh: human KCNK3 channel inhibitors, primary screen, CHO cells, FluxOR thallium flux, B-score; Potassium channel subfamily K member 3 (Homo sapiens), O14649; B-score at 10 µM; 0.84% of 340,000 active; FluxOR fluorescence; active compounds read low; AID 602410, 2012;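 active = B-score under library mean minus 4 SD, starting fluorescence ratio at most library mean plus 5 SD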;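 note: more negative B-score means stronger inhibition of thallium flux through KCNK3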
KCNQ1 act: potentiators or activators of KCNQ1 channel, primary screen, cell-based, thallium flux, high-throughput | Potassium voltage-gated channel subfamily KQT member 1 (Homo sapiens), P51787 | CHO-K1 KCNQ1, thallium flux FluxOR fluorescence; active compounds read high | B-score at 10 µM | 0.35% of 310,000 active | AID 2648, 2010;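 active = fluorescence ratio B-score, a plate-corrected score, at least three library SD, with initial intensity B-score within 5 SD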
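System: CHO-K1 cells stably expressing KCNQ1 / Medium: assay buffer for compound exposure, DMSO matched across wells / Reagent: thallium- and potassium-containing depolarizing buffer / Compound: one concentration, matched DMSO / Incubation: 20 min compound pretreatment at room temperature / Measured by: kinetic FluxOR fluorescence, 10 s baseline plus 110 s post-stimulus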
hERG rescue: hERG rescue from dofetilide block, primary screen, cell-based, CHO-hERG, FluxOR thallium flux, dofetilide IC70 | Voltage-gated inwardly rectifying potassium channel KCNH2 (Homo sapiens), Q12809 | dofetilide IC70 present | activation (rescue from dofetilide block), less the hit threshold, % at 10 µM | 0.51% of 310,000 active | AID 1511, 2009;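 active = activation above the mean of controls blocked by dofetilide plus 5 SD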;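 note: thallium influx through hERG after potassium depolarization seen as dye fluorescence rise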
Kir21 inh: inhibitors of mouse Kir2.1 inward-rectifier potassium channel. AID 1672, 2009. HEK293-Kir2.1, FluxOR thallium flux fluorescence; active compounds read low. Inward rectifier potassium channel 2 (Mus musculus), P35561. 0.85% of 310,000 active. B-score at 10 µM;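 active = fluorescence ratio B-score at or below minus 3 SD of library scores, with starting-brightness B-score within 2 SD, cut at about -4.2 in these data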;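 note: channel flux triggered by added potassium and thallium sulfate stimulus; B-score of peak minus minimum fluorescence over baseline after thallium stimulus; more negative B-score means stronger Kir2.1 block with less thallium influx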
Target sequence (P35561 whole entry, looked up): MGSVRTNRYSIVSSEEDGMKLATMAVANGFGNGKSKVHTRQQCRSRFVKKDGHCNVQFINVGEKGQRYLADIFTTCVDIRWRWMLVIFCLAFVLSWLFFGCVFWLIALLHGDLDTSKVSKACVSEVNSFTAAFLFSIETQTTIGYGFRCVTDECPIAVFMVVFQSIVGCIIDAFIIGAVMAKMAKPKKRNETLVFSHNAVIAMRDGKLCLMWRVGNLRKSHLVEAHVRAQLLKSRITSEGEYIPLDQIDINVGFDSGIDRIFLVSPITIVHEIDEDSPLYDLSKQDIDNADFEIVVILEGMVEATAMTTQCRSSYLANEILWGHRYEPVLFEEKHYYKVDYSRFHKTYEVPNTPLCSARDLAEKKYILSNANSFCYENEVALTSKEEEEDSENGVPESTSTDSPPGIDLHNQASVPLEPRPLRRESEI
KCNQ1 inh: inhibitors of human KCNQ1 channel, primary screen, cell-based, thallium flux, high-throughput; CHO-K1 KCNQ1, FluxOR thallium flux fluorescence; active compounds read high; B-score at 10 µM; 1.3% of 310,000 active; AID 2642, 2010;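 active = compounds whose thallium flux B-score, printed positive for inhibition, exceeds three library SD while starting fluorescence stays within three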;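 note: channel opened by potassium depolarization with thallium stimulus after 20 min compound exposure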
KCNK9 block: KCNK9 potassium channel inhibitors, primary screen, HEK293 cells, thallium flux; Potassium channel subfamily K member 9 (Homo sapiens), Q9NPC2; FluxOR thallium flux fluorescence; active compounds read low; B-score at 10 µM; 1.2% of 310,000 active;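 active = ratio B-score over 3 SD below the library mean, with starting fluorescence within 5 SD of its mean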;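 note: negative B-score means less thallium flux so channel inhibition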
Numbers without * were called inactive; i = inactive; / = no result given.

SMILES | KCNK3 inh | KCNQ1 act | hERG rescue | Kir21 inh | KCNQ1 inh | KCNK9 block
COc1cccc(C(=O)NC(=S)Nc2ccc(Cl)cc2C(=O)O)c1 | i | i | -5 | 1.4 | i | i
CCOC(=O)c1c(NC(C)=O)sc(/C(C)=N/Nc2ccc(C(=O)O)cc2)c1C | i | i | -10 | 1.2 | i | i
N#Cc1c(Cl)nsc1NN | i | i | -14 | 1.5 | i | i
COc1ccccc1NC(=O)C(C)OC(=O)COc1cccc2c1OC(C)(C)C2 (stereo not drawn) | i | i | -16 | -4.6* | i | i
Cc1ccc2nc(NC(=O)C3CCN(S(=O)(=O)c4cc([N+](=O)[O-])ccc4Cl)CC3)sc2c1 | i | i | -7 | 0.4 | 9* | i
C(#CCN1CCCC1)CC(c1ccccc1)c1ccccc1 | i | i | -15 | -10* | i | i
O=C(NC(=S)Nc1cc(Cl)ccc1N1CCOCC1)c1ccc(-c2cccc(Cl)c2)o1 | i | i | -8 | -1.4 | i | i
O=c1cc(CN2CCOCC2)c2cc(Cl)ccc2o1 | i | i | -10 | 1.4 | i | i
Cc1cc(C)c(S(=O)(=O)Nc2ccc(Cl)cn2)c(C)c1 | i | i | -2 | -1.6 | i | i
Cn1c2ccccc2c2cc(/C=N/NC(=O)c3cc(O)ccc3O)ccc21 | i | i | -36 | -0.14 | i | i
Cc1cc(Cl)ccc1OCC(=O)NNC(=O)C1CCN(c2ncnc3sc(C)c(C)c23)CC1 | -9.9* | / | / | / | / | /
CCCc1nc(SCC(=O)Nc2cc(Cl)ccc2OC)c2c(=O)n(C)c(=O)n(C)c2n1 | / | 14* | -10 | 0.25 | i | i
COc1ccccc1NC(=O)c1ccccc1NS(=O)(=O)c1cccs1 | i | i | -12 | 0.85 | 6* | i
CC(Cc1ccc(O)c(O)c1)C(C)Cc1ccc(O)c(O)c1 (stereo not drawn) | / | i | -36 | -11* | i | i
O=C(CSc1nnc(-c2ccccc2Cl)o1)N1CCOCC1 | i | i | -4 | -0.06 | i | i
CN(CC(=O)Nc1ccccc1C(F)(F)F)C(=O)c1ccccc1Sc1ccccc1C#N | -9.2* | / | / | / | / | /
O=C1C=C(c2cccc(CO)c2)C[C@@H](c2ccc(Cl)cc2)C1 | i | / | / | / | / | /
CC1=CC(c2ccc(Cl)cc2)n2nc(NC(=O)c3ccccc3)nc2N1 (stereo not drawn) | i | i | -14 | -0.22 | i | i
CC(C)(C)c1cc(C(=O)NNC(=O)c2ccc(C(F)(F)F)cc2)no1 | i | 9* | -5 | -1.7 | i | i

High-throughput results deposited in PubChem by Johns Hopkins Ion Channel Center.
